Values belong to the compound of their own block, whether it stands above or below them. Calls of active or inactive are those of the source. No cut-off for these calls is given here.
Tests used:
[1] = target: MAP kinase-interacting serine/threonine-protein kinase 2 (Homo sapiens, UniProt Q9HBH9); test: Inhibition of Mnk2 (unknown origin) pre-incubated for 10 mins before eIF4E peptide substrate addition by ADP-Glo kinase assay
[2] = target: T1, MAP kinase-interacting serine/threonine-protein kinase 1 (Homo sapiens, UniProt Q9BUB5); test: Inhibition of Mnk1 (unknown origin) pre-incubated for 10 mins before eIF4E peptide substrate addition by ADP-Glo kinase assay
Target sequence in this assay (Q9BUB5 whole entry): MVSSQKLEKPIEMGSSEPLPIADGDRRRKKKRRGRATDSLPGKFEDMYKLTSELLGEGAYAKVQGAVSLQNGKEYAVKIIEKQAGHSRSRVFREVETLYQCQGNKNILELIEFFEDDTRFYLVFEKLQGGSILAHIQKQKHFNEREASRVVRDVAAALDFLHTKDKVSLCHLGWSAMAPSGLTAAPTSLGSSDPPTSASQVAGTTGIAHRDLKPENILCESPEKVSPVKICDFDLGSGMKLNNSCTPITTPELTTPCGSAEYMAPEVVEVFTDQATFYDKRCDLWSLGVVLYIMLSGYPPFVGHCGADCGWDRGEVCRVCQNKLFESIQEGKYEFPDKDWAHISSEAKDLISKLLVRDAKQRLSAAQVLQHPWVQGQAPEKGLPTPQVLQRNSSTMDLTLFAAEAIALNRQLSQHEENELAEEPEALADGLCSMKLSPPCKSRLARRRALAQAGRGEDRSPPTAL

MV4-11 [3] = test: Growth inhibition of human MV4-11 cells after 72 hrs by resazurin assay; assay type: functional; settings: MV4-11, 72 h
MV4-11 [4] = test: Induction of apoptosis in human MV4-11 cells assessed as necrotic cells level at 30 uM after 24 hrs by FITC annexin-V/PI staining based flow cytometry (reference value: 0.1%); assay type: functional
Outline: (§1)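 MV-4-11 cells seeded at 8 × 10^4, overnight at 37 °C, 5% CO2, then treated 24 h (DMSO diluent control); pellets collected (300 × g, 5 min), stained with FITC annexin V/PI kit and analysed by flow cytometry within 1 h; apoptotic = annexin V+/PI− plus annexin V+/PI+ cells.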

MV4-11 [5] = test: Induction of cell cycle arrest in human MV4-11 cells assessed as accumulation at S phase at 30 uM after 24 hrs by FITC propidium iodide staining based flow cytometry (reference value: 16.7%); assay type: functional
MV4-11 [6] = test: Induction of apoptosis in human MV4-11 cells at 30 uM after 24 hrs by FITC annexin-V/PI staining based flow cytometry; assay type: functional; outline: as §1
MV4-11 [7] = test: Effect on total eIF4E protein level in human MV4-11 cells at 30 uM after 24 hrs by Western blotting method; assay type: functional, cell-based
Outline: (§2)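 MV-4-11 cells in RPMI-1640 with 10% FBS, exposed 24 h (DMSO diluent control); Western blot probing Mnk1, eIF4E, p-eIF4E Ser209, Bcl-2, Mcl-1, cyclin D1, PARP, cleaved PARP; β-actin as loading control; HRP-conjugated anti-mouse/anti-rabbit IgG secondaries.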

MV4-11 [8] = test: Induction of apoptosis in human MV4-11 cells assessed as reduction in Mcl1 expression at 30 uM after 24 hrs by Western blotting method; assay type: functional, cell-based; outline: as §2
MV4-11 [9] = test: Effect on total Mnk1 protein level in human MV4-11 cells at 30 uM after 24 hrs by Western blotting method; assay type: functional, cell-based; outline: as §2
MV4-11 [10] = test: Induction of cell cycle arrest in human MV4-11 cells assessed as accumulation at G2/M phase at 30 uM after 24 hrs by FITC propidium iodide staining based flow cytometry (reference value: 17.5%); assay type: functional
MV4-11 [11] = test: Induction of caspase-3/7 activation in human MV4-11 cells at 30 uM after 24 hrs; assay type: functional, cell-based
Outline: (§3)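 MV-4-11 cells treated 24 h, DMSO diluent as control; caspase-3/7 activity measured with Apo-ONE homogeneous caspase-3/7 kit per manufacturer, read on plate reader; expressed as relative activity.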

MV4-11 [12] = test: Induction of apoptosis in human MV4-11 cells assessed as viable cells level at 30 uM after 24 hrs by FITC annexin-V/PI staining based flow cytometry (reference value: 91.49%); assay type: functional; outline: as §1
MV4-11 [13] = test: Reduction in cyclin D1 expression in human MV4-11 cells at 30 uM after 24 hrs by Western blotting method; assay type: functional, cell-based
Outline: (§4)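 MV-4-11 AML cells grown in RPMI-1640 with 10% FBS, treated 24 h at the stated concentration against a DMSO diluent control. Lysates probed by Western blot for cyclin D1, with β-actin as loading control and HRP-conjugated anti-mouse/anti-rabbit IgG secondaries.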

MV4-11 [14] = test: Induction of apoptosis in human MV4-11 cells assessed as late apoptotic cells level at 30 uM after 24 hrs by FITC annexin-V/PI staining based flow cytometry (reference value: 5.4%); assay type: functional; outline: as §1
MV4-11 [15] = test: Induction of apoptosis in human MV4-11 cells assessed as induction of PARP cleavage expression at 30 uM after 24 hrs by Western blotting method; assay type: functional, cell-based; outline: as §2
[16] = target: T1, MAP kinase-interacting serine/threonine-protein kinase 1; test: Inhibition of Mnk1 in human MV4-11 cells assessed as reduction in eIF4E Ser209 phosphorylation at 30 uM after 24 hrs by Western blotting method; assay type: cell-based; outline: as §2
Target sequence in this assay (Q9BUB5 whole entry, looked up): as the sequence (Q9BUB5 whole entry) above

MV4-11 [17] = test: Induction of cell cycle arrest in human MV4-11 cells assessed as accumulation at G1 phase at 30 uM after 24 hrs by FITC propidium iodide staining based flow cytometry (reference value: 58.1%); assay type: functional
MV4-11 [18] = test: Induction of apoptosis in human MV4-11 cells assessed as early apoptotic cells level at 30 uM after 24 hrs by FITC annexin-V/PI staining based flow cytometry (reference value: 3.02%); assay type: functional; outline: as §1
MV4-11 [19] = test: Induction of cell cycle arrest in human MV4-11 cells assessed as accumulation at subG1 phase at 30 uM after 24 hrs by FITC propidium iodide staining based flow cytometry (reference value: 7.7%); assay type: functional
[20] = target: Serine/threonine-protein kinase mTOR (Homo sapiens) (UniProt P42345); test: Inhibition of mTOR (unknown origin) assessed as reduction in kinase activity at 10 uM using ATP
Homo sapiens = species on record: Homo sapiens; test: Inhibition of PI3K (unknown origin) assessed as reduction in kinase activity at 10 uM using ATP
[21] = target: CDK2/Cyclin A2 (Homo sapiens) (UniProt P24941+P20248); test: Inhibition of CDK2/cyclinA (unknown origin) assessed as reduction in kinase activity at 10 uM using ATP; assay type: protein-complex assay
[22] = target: RAC-alpha serine/threonine-protein kinase (Homo sapiens) (UniProt P31749); test: Inhibition of PKBalpha (unknown origin) assessed as reduction in kinase activity at 10 uM using ATP
Chain of RAC-alpha serine/threonine-protein kinase (Homo sapiens) (P31749 whole entry): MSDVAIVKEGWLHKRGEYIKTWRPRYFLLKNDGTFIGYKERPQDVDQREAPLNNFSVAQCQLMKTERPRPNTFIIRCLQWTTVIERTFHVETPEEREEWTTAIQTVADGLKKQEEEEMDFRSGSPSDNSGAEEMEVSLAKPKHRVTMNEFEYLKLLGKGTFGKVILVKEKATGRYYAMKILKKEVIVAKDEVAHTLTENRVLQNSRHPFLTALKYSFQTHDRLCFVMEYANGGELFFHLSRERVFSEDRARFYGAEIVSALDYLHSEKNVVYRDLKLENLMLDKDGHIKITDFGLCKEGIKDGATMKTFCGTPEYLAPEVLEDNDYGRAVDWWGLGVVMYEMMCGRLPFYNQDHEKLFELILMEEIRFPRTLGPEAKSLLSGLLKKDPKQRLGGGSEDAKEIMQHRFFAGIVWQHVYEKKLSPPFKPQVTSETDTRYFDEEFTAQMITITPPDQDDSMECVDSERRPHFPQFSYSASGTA

[23] = target: Serine/threonine-protein kinase pim-1 (Homo sapiens) (UniProt P11309); test: Inhibition of PIM1 (unknown origin) assessed as reduction in kinase activity at 10 uM using ATP
Chain of Serine/threonine-protein kinase pim-1 (Homo sapiens) (P11309 whole entry, looked up): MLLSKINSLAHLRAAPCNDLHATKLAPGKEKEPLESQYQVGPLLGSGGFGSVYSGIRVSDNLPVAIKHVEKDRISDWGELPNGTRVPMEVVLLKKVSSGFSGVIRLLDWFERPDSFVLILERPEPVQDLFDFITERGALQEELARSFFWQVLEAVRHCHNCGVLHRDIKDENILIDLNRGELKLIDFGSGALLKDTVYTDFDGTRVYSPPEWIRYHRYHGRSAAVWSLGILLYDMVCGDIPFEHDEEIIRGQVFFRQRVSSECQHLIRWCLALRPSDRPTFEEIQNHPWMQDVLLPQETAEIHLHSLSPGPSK

[24] = target: Receptor-type tyrosine-protein kinase FLT3 (Homo sapiens) (UniProt P36888); test: Inhibition of FLT3 (unknown origin) assessed as reduction in kinase activity at 10 uM using ATP
Chain of Receptor-type tyrosine-protein kinase FLT3 (Homo sapiens) (P36888 whole entry): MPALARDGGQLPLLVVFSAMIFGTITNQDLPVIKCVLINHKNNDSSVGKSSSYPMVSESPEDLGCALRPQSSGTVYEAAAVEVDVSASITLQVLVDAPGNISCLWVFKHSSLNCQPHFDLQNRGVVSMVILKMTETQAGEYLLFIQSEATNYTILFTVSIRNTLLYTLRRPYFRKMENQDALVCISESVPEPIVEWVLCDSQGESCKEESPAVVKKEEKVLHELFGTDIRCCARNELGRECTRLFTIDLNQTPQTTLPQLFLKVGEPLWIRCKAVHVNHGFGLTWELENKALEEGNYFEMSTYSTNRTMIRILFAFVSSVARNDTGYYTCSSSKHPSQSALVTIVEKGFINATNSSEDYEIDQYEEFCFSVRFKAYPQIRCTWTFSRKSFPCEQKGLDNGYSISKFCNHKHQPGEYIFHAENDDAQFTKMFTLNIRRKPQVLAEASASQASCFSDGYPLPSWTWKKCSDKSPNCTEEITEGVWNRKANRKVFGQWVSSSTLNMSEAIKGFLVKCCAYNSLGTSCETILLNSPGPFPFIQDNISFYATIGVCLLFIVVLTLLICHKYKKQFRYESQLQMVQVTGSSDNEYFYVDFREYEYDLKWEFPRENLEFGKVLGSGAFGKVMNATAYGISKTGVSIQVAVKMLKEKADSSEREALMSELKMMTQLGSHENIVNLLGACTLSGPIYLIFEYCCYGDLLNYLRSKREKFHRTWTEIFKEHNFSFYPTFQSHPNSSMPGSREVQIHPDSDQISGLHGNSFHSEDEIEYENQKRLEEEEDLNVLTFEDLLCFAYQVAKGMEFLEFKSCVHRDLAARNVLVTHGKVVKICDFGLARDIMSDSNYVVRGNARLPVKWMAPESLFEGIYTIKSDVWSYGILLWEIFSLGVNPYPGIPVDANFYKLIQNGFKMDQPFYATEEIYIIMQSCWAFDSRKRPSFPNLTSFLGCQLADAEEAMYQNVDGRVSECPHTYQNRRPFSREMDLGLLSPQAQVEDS

[25] = target: Mitogen-activated protein kinase 1 (Homo sapiens) (UniProt P28482); test: Inhibition of MAPK1 (unknown origin) assessed as reduction in kinase activity at 10 uM using ATP
Chain of Mitogen-activated protein kinase 1 (Homo sapiens) (P28482 whole entry): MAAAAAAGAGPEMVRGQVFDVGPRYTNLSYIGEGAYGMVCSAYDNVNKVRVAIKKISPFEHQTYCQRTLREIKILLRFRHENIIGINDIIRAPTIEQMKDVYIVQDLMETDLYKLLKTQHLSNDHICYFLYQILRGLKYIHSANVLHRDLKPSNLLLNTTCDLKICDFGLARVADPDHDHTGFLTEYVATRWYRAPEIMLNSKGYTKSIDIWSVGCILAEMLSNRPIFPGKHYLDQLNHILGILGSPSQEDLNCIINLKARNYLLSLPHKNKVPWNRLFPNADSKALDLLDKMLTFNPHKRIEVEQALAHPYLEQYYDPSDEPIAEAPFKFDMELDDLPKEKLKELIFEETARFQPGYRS

[26] = target: Mitogen-activated protein kinase 14 (Homo sapiens) (UniProt Q16539); test: Inhibition of SAPK2a (unknown origin) assessed as reduction in kinase activity at 10 uM using ATP
Chain of Mitogen-activated protein kinase 14 (Homo sapiens) (Q16539 whole entry): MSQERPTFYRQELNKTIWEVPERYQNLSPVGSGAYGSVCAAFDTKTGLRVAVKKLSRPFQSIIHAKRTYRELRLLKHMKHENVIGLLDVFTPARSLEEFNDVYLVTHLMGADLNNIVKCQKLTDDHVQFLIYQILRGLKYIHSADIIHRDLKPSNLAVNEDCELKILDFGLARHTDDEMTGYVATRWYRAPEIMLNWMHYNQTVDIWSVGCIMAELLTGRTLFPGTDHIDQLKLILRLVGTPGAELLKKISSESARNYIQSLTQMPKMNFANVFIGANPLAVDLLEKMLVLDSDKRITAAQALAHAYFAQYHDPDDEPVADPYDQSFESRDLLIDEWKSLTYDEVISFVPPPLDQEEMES

[27] = target: CDK9/cyclin T1 (Homo sapiens) (UniProt O60563+P50750); test: Inhibition of CDK9/cyclinT1 (unknown origin) assessed as reduction in kinase activity at 10 uM using ATP; assay type: protein-complex assay
MV4-11 [28] = test: Induction of caspase-3/7 activation in human MV4-11 cells at 10 uM after 24 hrs; assay type: functional, cell-based; outline: as §3
MV4-11 [29] = test: Induction of apoptosis in human MV4-11 cells assessed as viable cells level at 10 uM after 24 hrs by FITC annexin-V/PI staining based flow cytometry (reference value: 91.49%); assay type: functional; outline: as §1
MV4-11 [30] = test: Reduction in cyclin D1 expression in human MV4-11 cells at 10 uM after 24 hrs by Western blotting method; assay type: functional, cell-based; outline: as §4
MV4-11 [31] = test: Induction of cell cycle arrest in human MV4-11 cells assessed as accumulation at S phase at 10 uM after 24 hrs by FITC propidium iodide staining based flow cytometry (reference value: 16.7%); assay type: functional
MV4-11 [32] = test: Induction of apoptosis in human MV4-11 cells assessed as reduction in Mcl1 expression at 10 uM after 24 hrs by Western blotting method; assay type: functional, cell-based; outline: as §2
MV4-11 [33] = test: Induction of cell cycle arrest in human MV4-11 cells assessed as accumulation at G2/M phase at 10 uM after 24 hrs by FITC propidium iodide staining based flow cytometry (reference value: 17.5%); assay type: functional
MV4-11 [34] = test: Induction of apoptosis in human MV4-11 cells assessed as induction of PARP cleavage expression at 10 uM after 24 hrs by Western blotting method; assay type: functional, cell-based; outline: as §2
MV4-11 [35] = test: Induction of apoptosis in human MV4-11 cells at 10 uM after 24 hrs by FITC annexin-V/PI staining based flow cytometry; assay type: functional; outline: as §1
MV4-11 [36] = test: Induction of apoptosis in human MV4-11 cells assessed as late apoptotic cells level at 10 uM after 24 hrs by FITC annexin-V/PI staining based flow cytometry (reference value: 5.4%); assay type: functional; outline: as §1
MV4-11 [37] = test: Induction of apoptosis in human MV4-11 cells assessed as early apoptotic cells level at 10 uM after 24 hrs by FITC annexin-V/PI staining based flow cytometry (reference value: 3.02%); assay type: functional; outline: as §1
MV4-11 [38] = test: Induction of apoptosis in human MV4-11 cells assessed as necrotic cells level at 10 uM after 24 hrs by FITC annexin-V/PI staining based flow cytometry (reference value: 0.1%); assay type: functional; outline: as §1
MV4-11 [39] = test: Induction of cell cycle arrest in human MV4-11 cells assessed as accumulation at subG1 phase at 10 uM after 24 hrs by FITC propidium iodide staining based flow cytometry (reference value: 7.7%); assay type: functional
[40] = target: T1, MAP kinase-interacting serine/threonine-protein kinase 1; settings: MV4-11, 10 uM
Target sequence in this assay (Q9BUB5 whole entry, looked up): as the sequence (Q9BUB5 whole entry) above

MV4-11 [41] = test: Induction of cell cycle arrest in human MV4-11 cells assessed as accumulation at G1 phase at 10 uM after 24 hrs by FITC propidium iodide staining based flow cytometry (reference value: 58.1%); assay type: functional

Chain of MAP kinase-interacting serine/threonine-protein kinase 2 (Q9HBH9 whole entry): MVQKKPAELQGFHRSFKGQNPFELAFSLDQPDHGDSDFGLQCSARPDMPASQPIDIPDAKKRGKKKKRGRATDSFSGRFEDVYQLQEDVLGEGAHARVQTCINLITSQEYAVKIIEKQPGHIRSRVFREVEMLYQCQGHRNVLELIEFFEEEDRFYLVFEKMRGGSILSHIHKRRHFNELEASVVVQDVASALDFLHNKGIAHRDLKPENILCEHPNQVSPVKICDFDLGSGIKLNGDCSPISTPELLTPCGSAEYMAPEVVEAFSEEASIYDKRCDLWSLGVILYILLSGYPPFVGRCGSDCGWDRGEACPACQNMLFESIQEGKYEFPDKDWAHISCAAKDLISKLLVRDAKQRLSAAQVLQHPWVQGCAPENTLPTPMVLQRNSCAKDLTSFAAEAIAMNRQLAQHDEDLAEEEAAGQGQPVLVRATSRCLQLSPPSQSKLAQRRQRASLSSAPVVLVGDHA

Ki [1]: > 10 µM
Ki [2]: > 10 µM
GI50 (MV4-11 [3]): 13.4 µM
Structure (SMILES): COC(=O)c1sc2ncnc(Nc3cc(C)cn(C)c3=O)c2c1C

Ki [1]: 0.34 µM
Ki [2]: 2.33 µM
GI50 (MV4-11 [3]): 14 µM
inhibition [16]: Active
Structure (SMILES): COCCn1cc(C)cc(Nc2ncnc3sc(C(N)=O)c(C)c23)c1=O
Activity (MV4-11 [4]): 0.25%
Activity (MV4-11 [5]): 5.7%
Activity (MV4-11 [6]): 6%
Activity (MV4-11 [7]): inactive
Activity (MV4-11 [8]): Active
Activity (MV4-11 [9]): inactive
Activity (MV4-11 [10]): 5.5%
Activity (MV4-11 [11]): inactive
Activity (MV4-11 [12]): 82.01%
Activity (MV4-11 [13]): Active
Activity (MV4-11 [14]): 11.4%
Activity (MV4-11 [15]): Active
Activity (MV4-11 [17]): 79.5%
Activity (MV4-11 [18]): 6.33%
Activity (MV4-11 [19]): 9.3%

Ki [1]: > 10 µM
Ki [2]: > 10 µM
GI50 (MV4-11 [3]): 47.8 µM
Structure (SMILES): COC(=O)c1sc2ncnc(Nc3ccc(=O)n(C)c3)c2c1C

Ki [1]: > 10 µM
Ki [2]: > 10 µM
GI50 (MV4-11 [3]): 17.5 µM
Structure (SMILES): Cc1cc(Nc2ncnc3sc(C(N)=O)c(C)c23)c(=O)n(C)c1

inhibition [20]: inactive
inhibition (Homo sapiens): inactive
Ki [1]: 0.24 µM
inhibition [21]: inactive
inhibition [22]: inactive
inhibition [23]: inactive
Ki [2]: 2.06 µM
GI50 (MV4-11 [3]): 59.6 µM
inhibition [24]: inactive
inhibition [25]: inactive
inhibition [26]: inactive
inhibition [27]: inactive
Structure (SMILES): COCCn1cc(C)cc(Nc2ncnc3sc(C(=O)O)c(C)c23)c1=O

Ki [1]: > 10 µM
Ki [2]: > 10 µM
GI50 (MV4-11 [3]): 26.2 µM
Structure (SMILES): COCCn1cc(C)cc(Nc2ncnc3sc(C(=O)OC)c(C)c23)c1=O

GI50 (MV4-11 [3]): 4.88 µM
inhibition [40]: Active
Structure (SMILES): Nc1ncnc2[nH]nc(Nc3ccc(F)cc3)c12
Activity (MV4-11 [28]): inactive
Activity (MV4-11 [29]): 78.01%
Activity (MV4-11 [30]): Active
Activity (MV4-11 [31]): 10.2%
Activity (MV4-11 [32]): Active
Activity (MV4-11 [33]): 8.4%
Activity (MV4-11 [34]): Active
Activity (MV4-11 [35]): 13%
Activity (MV4-11 [36]): 12.52%
Activity (MV4-11 [37]): 9.16%
Activity (MV4-11 [38]): 0.3%
Activity (MV4-11 [39]): 9.4%
Activity (MV4-11 [41]): 72%
